Key:
Cyclooxygenase [1] = target: T1, Cyclooxygenase (Homo sapiens, UniProt P35354+P23219); test: Inhibition of human platelet Prostaglandin G/H synthase
[2] = target: T2, Polyunsaturated fatty acid 5-lipoxygenase (Homo sapiens, UniProt P09917); test: Inhibition of human neutrophil 5-lipoxygenase
T2 sequence (P09917 whole entry): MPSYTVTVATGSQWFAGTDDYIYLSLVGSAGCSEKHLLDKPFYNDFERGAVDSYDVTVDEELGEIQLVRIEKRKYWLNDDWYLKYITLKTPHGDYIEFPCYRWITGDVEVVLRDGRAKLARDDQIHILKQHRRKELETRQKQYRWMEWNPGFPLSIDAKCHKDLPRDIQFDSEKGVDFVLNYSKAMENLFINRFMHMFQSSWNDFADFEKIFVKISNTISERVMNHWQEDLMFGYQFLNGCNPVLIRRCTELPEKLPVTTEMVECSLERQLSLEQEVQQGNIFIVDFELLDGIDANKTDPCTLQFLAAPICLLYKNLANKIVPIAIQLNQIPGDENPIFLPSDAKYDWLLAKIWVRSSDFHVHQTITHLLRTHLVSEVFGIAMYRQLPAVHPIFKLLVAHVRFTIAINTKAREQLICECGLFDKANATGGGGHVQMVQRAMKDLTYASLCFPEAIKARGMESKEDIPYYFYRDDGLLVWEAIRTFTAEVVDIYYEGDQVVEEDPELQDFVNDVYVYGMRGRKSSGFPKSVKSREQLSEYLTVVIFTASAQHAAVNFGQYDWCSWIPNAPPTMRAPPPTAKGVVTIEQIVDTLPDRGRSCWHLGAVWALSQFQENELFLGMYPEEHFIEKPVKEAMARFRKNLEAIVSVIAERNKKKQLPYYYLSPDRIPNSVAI

Cyclooxygenase [3] = target: T1, Cyclooxygenase; test: Inhibition of human platelet Prostaglandin G/H synthase at the concentration of 1 uM
Method in brief: (§1)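 CO activity measured in human platelets. Percent inhibition at a single test concentration is compared with untreated control, with significance by ANOVA and Tukey's multiple comparisons test (p < 0.05).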

[4] = target: T3, Polyunsaturated fatty acid 5-lipoxygenase (Homo sapiens) (UniProt P09917); test: Inhibition of human neutrophil 5-lipoxygenase at the concentration of 0.1 uM
T3 sequence (whole entry): T2 sequence (P09917 whole entry)
Method in brief: (§2)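 5-LO activity measured in human peripheral blood leukocytes. Percent inhibition at a single test concentration is compared with untreated control, with significance by ANOVA and Tukey's multiple comparisons test (p < 0.05).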

[5] = Inhibition of human platelet Prostaglandin G/H synthase at the concentration of 10 uM; method in brief: as §1
[6] = target: T3, Polyunsaturated fatty acid 5-lipoxygenase (Homo sapiens); test: Inhibition of human neutrophil 5-lipoxygenase at the concentration of 1 uM; method in brief: as §2
[7] = target: T3, Polyunsaturated fatty acid 5-lipoxygenase (Homo sapiens); test: Inhibition of lipoxygenase at the concentration of 1 uM; method in brief: as §2
[8] = target: T3, Polyunsaturated fatty acid 5-lipoxygenase (Homo sapiens); test: Inhibition of lipoxygenase at the concentration of 0.1 uM; method in brief: as §2

SMILES	IC50 (Cyclooxygenase [1])	IC50 [2] [nM]	inhibition (Cyclooxygenase [3]) [%]	inhibition [4] [%]	inhibition [5] [%]	inhibition [6] [%]	inhibition [7] [%]	inhibition [8] [%]
C/C(=C\c1cc(C)c(O)c(C)c1)c1ccc(F)cc1	0.63 µM	430	–	–	–	–	–	–
COc1cc(/C=C/c2cccs2)cc(F)c1O	< 10 µM	< 1000	42	31	97	89	–	–
CCc1cc(/C=C/c2ccc(OC)cc2)cc(CC)c1O	< 10 µM	< 1000	33	15	80	90	–	–
Cc1cc(/C=C2\CCOC2=O)cc(C)c1O	> 10 µM	> 1000	0	–	0	–	1	–
Cc1cc(/C=C/c2ccccc2)cc(C)c1O	4.2 µM	100	–	–	–	–	–	–
Cc1cc(/C=C/c2ccccc2Br)cc(C)c1O	< 1 µM	< 1000	84	–	91	–	94	26
COc1ccc(/C=C/c2cc(C(C)C)c(O)c(C(C)C)c2)cc1	< 10 µM	< 1000	18	13	84	71	–	–
CC(C)(C)c1cc(/C=C/c2ccc(F)cc2)cc(C(C)(C)C)c1O	0.61 µM	> 1000	–	–	–	–	18	24
Cc1ccc(/C=C/c2cc(C(C)(C)C)c(O)c(C(C)(C)C)c2)cc1	10 µM	> 1000	–	–	–	–	0	–
Cc1cc(/C=C/c2ccc(F)cc2F)cc(C)c1O	0.71 µM	< 1000	–	–	–	–	100	25
Cc1cc(/C=C/c2cccs2)cc(F)c1O	< 1 µM	< 1000	72	18	95	90	–	–
Cc1cc(/C=C/c2ccccn2)cc(C)c1O	2.5 µM	< 1000	–	29	–	82	–	–
Cc1cc(/C=C/C(=O)c2ccc(F)cc2)cc(C)c1O	< 10 µM	> 1000	43	–	71	–	33	–
CCCCOc1ccc(/C=C/c2cc(C)c(O)c(C)c2)cc1	< 10 µM	~1000	32	7	67	53	–	–
Cc1cc(/C=C/c2ccccc2OCc2ccccc2)cc(C)c1O	~ 1 uM	< 1000	45	18	92	95	–	–
CCc1ccc(/C=C/c2cc(C)c(O)c(C)c2)cc1	0.51 µM	590	–	–	–	–	–	–
Cc1cc(/C=C/c2cccnc2)cc(C)c1O	11 µM	370	–	–	–	–	–	–
Cc1cc(CCc2cccs2)cc(C)c1O	0.11 µM	< 1000	–	11	–	67	–	–
Cc1ccc(C)c(/C=C/c2cc(C)c(O)c(C)c2)c1	1.3 µM	240	–	–	–	–	–	–
CC(C)(C)c1cc(/C=C2\CCOC2=O)cc(C(C)(C)C)c1O	0.11 µM	–	–	–	–	–	–	–
Cc1cc(/C=C/c2ccc(Cl)s2)cc(C)c1O	1.3 µM	< 1000	–	32	–	92	–	–
Cc1cc(/C=C/c2ccc(C(C)C)cc2)cc(C)c1O	1.4 µM	> 1000	–	–	–	–	30	11
C=CCc1cc(/C=C/c2cccs2)cc(C)c1O	0.73 µM	65	–	–	–	–	–	–

SMILES	IC50 (Cyclooxygenase [1])	IC50 [2] [nM]	inhibition (Cyclooxygenase [3]) [%]	inhibition [4] [%]	inhibition [5] [%]	inhibition [6] [%]	inhibition [7] [%]	inhibition [8] [%]
CC(C)c1cc(/C=C/c2cccs2)cc(C(C)C)c1O	< 1 µM	< 1000	–	14	–	94	–	–
COc1ccccc1/C=C/c1cc(C)c(O)c(C)c1	1.1 µM	100	–	–	–	–	–	–
Cc1cc(/C=C/C(=O)c2cccs2)cc(C)c1O	< 10 µM	> 1000	37	–	82	–	22	–
CC(C)(C)c1cc(C(=O)c2cccs2)cc(C(C)(C)C)c1O [PRIFELONE]	0.0057 µM	4800	–	–	–	–	–	–
CC(C)c1cc(/C=C/c2ccc(F)cc2)cc(C(C)C)c1O	< 10 µM	> 1000	12	–	74	–	40	–
COc1ccc(/C=C/c2cc(C(C)(C)C)c(O)c(C(C)(C)C)c2)cc1	> 10 µM	> 1000	0	–	5	0	–	–
CCCOc1ccc(/C=C/c2cc(C)c(O)c(C)c2)cc1	0.19 µM	< 1000	–	27	–	90	–	–
Cc1cc(/C=C/c2cccc(C(=O)O)c2)cc(C)c1O	> 10 µM	> 1000	0	–	0	–	0	–
CC(C)c1cc(/C=C/c2cccnc2)cc(C(C)C)c1O	< 10 µM	200	–	–	–	–	–	–
Cc1cc(/C=C/c2ccc(C(=O)O)cc2)cc(C)c1O	> 10 µM	> 1000	0	–	0	–	0	–
Cc1cc(/C=C/c2cccc3ccccc23)cc(C)c1O	–	< 1000	–	–	–	–	94	27
Cc1cc(CCc2ccc(F)cc2)cc(C)c1O	0.3 µM	> 1000	–	–	–	–	44	–
Cc1cc(Cc2cccnc2)cc(C)c1O	> 10 µM	> 1000	0	–	7	5	–	–
COc1cc(/C=C/c2cccs2)cc(OC)c1O	< 10 µM	~100	1	52	86	93	–	–
CCc1cc(/C=C/c2cccs2)cc(CC)c1O	< 10 µM	~100	39	52	96	89	–	–
Cc1cc(/C=C/c2cccs2)cc(Cl)c1O	0.23 µM	< 1000	–	29	–	93	–	–
Cc1cc(/C=C/c2ccc(Cl)cc2)cc(C)c1O	0.75 µM	170	–	–	–	–	–	–
Cc1ccc(/C=C/c2cc(C)c(O)c(C)c2)s1	0.78 µM	< 1000	–	26	–	87	–	–
Cc1cc(/C=C/c2csc3ccccc23)cc(C)c1O	0.4 µM	< 1000	–	–	–	–	87	13
Cc1cc(CCC(=O)c2ccc(F)cc2)cc(C)c1O	< 10 µM	> 1000	29	–	80	44	–	–
Cc1cc(C(=O)/C=C/c2cccs2)cc(C)c1O	< 10 µM	> 1000	25	–	82	–	0	–
CC(C)(C)c1cc(/C=C/c2cccs2)cc(C(C)(C)C)c1O	0.034 µM	1200	–	–	–	–	–	–
Cc1cc(C(=O)c2cccs2)cc(C)c1O	< 1 µM	> 1000	60	–	90	1	–	–

Reference: ChEMBL document CHEMBL1124816, “Effect of structure on potency and selectivity in 2,6-disubstituted 4-(2-arylethenyl)phenol lipoxygenase inhibitors” (J Med Chem, 1990)
